# From ChEMBL document CHEMBL3808357, “Discovery of N-(3-((1-Isonicotinoylpiperidin-4-yl)oxy)-4-methylphenyl)-3-(trifluoromethyl)benzamide (CHMFL-KIT-110) as a Selective, Potent, and Orally Available Type II c-KIT Kinase Inhibitor for Gastrointestinal Stromal Tumors (GISTs)” (J Med Chem, 2016)
# Calls of active or inactive are those of the source. No cut-off for these calls is given here.
# Columns and labels:
# [1] = system: Mast/stem cell growth factor receptor Kit (Homo sapiens), P10721 [V559D,T670I]; test: Inhibition of Tel-fused cKIT T670I/V559D double mutant (unknown origin) transfected in mouse BAF3 cells assessed as decrease in cell proliferation after 72 hrs by celltiter-glo/CCK8 assay; format: cell-based
# Procedure, shortened: (§1)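 Stable BaF3 lines made by retroviral transduction with mutagenized TEL-KIT MSCV vectors, puromycin selection 48 h, then gradual IL-3 withdrawal until IL-3-independent; grown in RPMI 1640 with 10% FBS. Cells at 1 to 3 × 10⁴ cells/mL exposed to a concentration series for 72 h; viability read by CellTiter-Glo luminescence or CCK-8 absorbance (450/655 nm); GI50 from triplicate testing.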
# [2] = Half life in Sprague-Dawley rat plasma at 1 mg/kg, iv; format: ADME, organism-based
# Procedure, shortened: (§2)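 Male Sprague-Dawley rats, 8 weeks old, fasted overnight, dosed iv or orally. Formulation was 5% DMSO/40% PEG400/55% saline at 1 mg/mL. Blood (~0.2 mL) was drawn from the jugular vein into heparin. Sampling: iv at 1 min to 8 h; oral at 5 min to 24 h. Plasma was separated by centrifugation at 2−8 °C and stored at −80 °C.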
# [3] = system: Mast/stem cell growth factor receptor Kit (Homo sapiens), P10721 [D816V]; test: Inhibition of Tel-fused cKIT D816V mutant (unknown origin) transfected in mouse BAF3 cells assessed as decrease in cell proliferation after 72 hrs by celltiter-glo/CCK8 assay; format: cell-based; procedure, shortened: as §1
# Rattus norvegicus = test: Apparent volume of distribution in Sprague-Dawley rat plasma at 10 mg/kg, po; format: ADME, organism-based; conditions: in vivo; procedure, shortened: as §2
# [4] = target: Mast/stem cell growth factor receptor Kit (Homo sapiens) (UniProt P10721); test: Inhibition of cKIT autophosphorylation at Y823 in human GIST882 cells up to 10 uM after 2 hrs by Western blot analysis; format: cell-based
# [5] = Tmax in Sprague-Dawley rat plasma at 1 mg/kg, iv; format: ADME, organism-based
# Procedure, shortened: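 Male Sprague–Dawley rats, 8 weeks old, six in total, fasted overnight; compound dissolved in 5% DMSO/40% PEG400/55% saline (1 mg/mL dosing solution), given iv or orally. About 0.2 mL jugular blood taken with heparin at 1 min–8 h (iv) or 5 min–24 h (oral); plasma separated at 2–8 °C and stored at −80 °C before analysis.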
# [6] = target: T1, Platelet-derived growth factor receptor beta (Homo sapiens, UniProt P09619); test: Inhibition of PDGFRbeta phosphorylation at Y857 in human GIST882 cells up to 10 uM after 2 hrs by Western blot analysis; format: cell-based
# Procedure, shortened: (§3)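 Cells were washed in cold PBS, lysed in RIPA and immunoblotted for phospho and total proteins, including pPDGFRα Y849/PDGFRβ Y857 and β-actin.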
# [7] = target: T1, Platelet-derived growth factor receptor beta; test: Inhibition of PDGFRbeta phosphorylation at Y857 in human GIST48B cells up to 10 uM after 2 hrs by Western blot analysis; format: cell-based; procedure, shortened: as §3
# [8] = AUC(0 to infinity) in Sprague-Dawley rat plasma at 1 mg/kg, iv; format: ADME, organism-based; set-up: dose 1 mg/kg, time infinity, route intravenous; procedure, shortened: as §2
# [9] = target: T1, Platelet-derived growth factor receptor beta; test: Inhibition of human wild type partial length PDGFRbeta expressed in bacterial expression system assessed as residual activity at 1 uM by KinomeScan method
# Procedure, shortened: (§4)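 KinomeScan competitive binding panel of 468 kinases and mutants, compound tested at 1 μM; read-out is percent activity remaining (binding relative to control).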
# [10] = target: Epithelial discoidin domain-containing receptor 1 (Homo sapiens, UniProt Q08345); test: Inhibition of human wild type partial length DDR1 expressed in bacterial expression system assessed as residual activity at 1 uM by KinomeScan method; procedure, shortened: as §4
# [11] = Cell cycle arrest in human GIST882 cells at 0.3 to 3 uM after 48 hrs by propidium iodide/RNase staining based flow cytometric analysis; format: functional
# Procedure, shortened: (§5)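 Cells were then fixed in 70% cold ethanol at −20 °C overnight, stained with PI/RNase buffer and analysed by flow cytometry.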
# [12] = target: Mast/stem cell growth factor receptor Kit (Homo sapiens) (UniProt P10721); test: Inhibition of cKIT autophosphorylation at Y703 in human GIST882 cells up to 10 uM after 2 hrs by Western blot analysis; format: cell-based
# [13] = Antiproliferative activity against BCR-ABL dependent human KU812 cells assessed as reduction in cell viability after 72 hrs by celltiter-glo/CCK8 assay; format: functional; conditions: KU812, 72 h
# Procedure, shortened: (§6)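 Cells were seeded at 1 to 3 × 10⁴ cells/mL with serial compound concentrations and incubated 72 h at 37 °C, 5% CO₂. Viability was read by CellTiter-Glo luminescence or CCK-8 absorbance (450/655 nm). GI50 values are from triplicate testing. GIST-T1 and CHO were grown in DMEM/10% FBS; GIST-882, GIST-48B and MV4-11 in IMDM/10% FBS; other lines in RPMI 1640/10% FBS.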
# [14] = Cell cycle arrest in human GIST48B cells at 0.3 to 3 uM after 24 hrs by propidium iodide/RNase staining based flow cytometric analysis; format: functional; procedure, shortened: as §5
# GIST48B = test: Induction of apoptosis in human GIST48B cells assessed as caspase 3 cleavage up to 3 uM after 72 hrs by Western blot analysis; format: functional, cell-based
# [15] = target: Mast/stem cell growth factor receptor Kit (Homo sapiens) (UniProt P10721); test: Inhibition in cKIT autophosphorylation at Y703 in human GISTT1 cells up to 10 uM after 2 hrs by Western blot analysis; format: cell-based; procedure, shortened: as §3
# [16] = Antitumor activity against human GISTT1 cells xenografted in nu/nu mouse assessed as tumor growth inhibition at 100 mg/kg/day administered through oral gavage after 21 days; format: functional; conditions: 504 h, read-out: TGI
# Procedure, shortened: (§7)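 Female nu/nu mice, 6 weeks old, received 5 × 10⁶ GIST-T1 cells in PBS/Matrigel (1:1) subcutaneously in the right flank. At 100−200 mm³, six mice per group were dosed daily by oral gavage at 25, 50 or 100 mg/kg/d in 0.5% methylcellulose/0.4% Tween80, or vehicle. Tumor volume was taken as (W²×L)/2, with body weight and tumor measured daily. Tumors were stained for Ki67 (IHC, 1:50 antibody) and by TUNEL.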
# [17] = target: Mast/stem cell growth factor receptor Kit (Homo sapiens) (UniProt P10721); test: Inhibition of cKIT in human GIST48B cells assessed as suppression of S6K phosphorylation at T389 up to 10 uM after 2 hrs by Western blot analysis; format: cell-based
# GISTT1 = test: Antitumor activity against human GISTT1 cells xenografted in nu/nu mouse assessed as suppression of proliferation at 25 to 100 mg/kg/day administered through oral gavage after 21 days by Ki67 assay; format: functional, organism-based; procedure, shortened: as §7
# [18] = target: Mast/stem cell growth factor receptor Kit (Homo sapiens) (UniProt P10721); test: Inhibition of cKIT in human GIST882 cells assessed as suppression of S6K phosphorylation at T389 up to 10 uM after 2 hrs by Western blot analysis; format: cell-based
# [19] = Antiproliferative activity against cKIT dependent human GIST882 cells assessed as reduction in cell viability after 72 hrs by celltiter-glo/CCK8 assay; format: functional; conditions: GIST882, 72 h; procedure, shortened: as §6
# [20] = Apparent clearance in Sprague-Dawley rat plasma at 1 mg/kg, iv; format: ADME, organism-based; conditions: read-out: CL(app) (converted); procedure, shortened: as §2
# [21] = target: Platelet-derived growth factor receptor alpha (Homo sapiens) (UniProt P16234); test: Inhibition of PDGFRalpha phosphorylation at Y849 in human GISTT1 cells up to 10 uM after 2 hrs by Western blot analysis; format: cell-based; procedure, shortened: as §3
# [22] = Half life in Sprague-Dawley rat plasma at 10 mg/kg, po; format: ADME, organism-based; procedure, shortened: as §2
# [23] = Antiproliferative activity against mouse BAF3 cells; format: cell-based
# Sequence of Mast/stem cell growth factor receptor Kit (Homo sapiens) (P10721 whole entry): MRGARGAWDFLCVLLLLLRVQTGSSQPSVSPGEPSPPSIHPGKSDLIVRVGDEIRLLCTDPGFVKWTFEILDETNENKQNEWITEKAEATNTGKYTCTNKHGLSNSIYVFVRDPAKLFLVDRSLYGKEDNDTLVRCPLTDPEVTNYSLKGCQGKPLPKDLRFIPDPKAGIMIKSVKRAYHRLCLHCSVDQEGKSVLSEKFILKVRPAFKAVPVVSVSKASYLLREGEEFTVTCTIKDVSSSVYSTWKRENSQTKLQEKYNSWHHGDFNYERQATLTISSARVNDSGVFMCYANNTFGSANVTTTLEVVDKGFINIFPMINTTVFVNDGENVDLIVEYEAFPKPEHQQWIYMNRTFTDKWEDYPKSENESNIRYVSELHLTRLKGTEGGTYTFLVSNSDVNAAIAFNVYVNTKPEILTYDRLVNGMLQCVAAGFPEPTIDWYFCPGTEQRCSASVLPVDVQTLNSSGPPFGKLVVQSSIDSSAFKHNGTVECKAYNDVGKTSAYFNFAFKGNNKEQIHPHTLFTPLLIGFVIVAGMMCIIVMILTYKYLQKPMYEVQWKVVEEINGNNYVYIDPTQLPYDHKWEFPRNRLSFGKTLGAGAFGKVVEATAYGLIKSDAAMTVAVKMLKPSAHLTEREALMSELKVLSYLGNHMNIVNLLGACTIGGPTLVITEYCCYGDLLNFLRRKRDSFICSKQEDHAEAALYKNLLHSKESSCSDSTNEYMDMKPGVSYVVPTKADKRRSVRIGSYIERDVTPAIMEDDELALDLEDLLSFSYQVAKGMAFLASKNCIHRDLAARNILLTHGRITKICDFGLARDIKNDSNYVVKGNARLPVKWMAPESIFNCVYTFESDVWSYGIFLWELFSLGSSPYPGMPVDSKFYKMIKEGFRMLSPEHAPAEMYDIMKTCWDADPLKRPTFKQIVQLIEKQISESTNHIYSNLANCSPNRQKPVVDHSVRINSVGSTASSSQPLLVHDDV
# T1 sequence (P09619 whole entry): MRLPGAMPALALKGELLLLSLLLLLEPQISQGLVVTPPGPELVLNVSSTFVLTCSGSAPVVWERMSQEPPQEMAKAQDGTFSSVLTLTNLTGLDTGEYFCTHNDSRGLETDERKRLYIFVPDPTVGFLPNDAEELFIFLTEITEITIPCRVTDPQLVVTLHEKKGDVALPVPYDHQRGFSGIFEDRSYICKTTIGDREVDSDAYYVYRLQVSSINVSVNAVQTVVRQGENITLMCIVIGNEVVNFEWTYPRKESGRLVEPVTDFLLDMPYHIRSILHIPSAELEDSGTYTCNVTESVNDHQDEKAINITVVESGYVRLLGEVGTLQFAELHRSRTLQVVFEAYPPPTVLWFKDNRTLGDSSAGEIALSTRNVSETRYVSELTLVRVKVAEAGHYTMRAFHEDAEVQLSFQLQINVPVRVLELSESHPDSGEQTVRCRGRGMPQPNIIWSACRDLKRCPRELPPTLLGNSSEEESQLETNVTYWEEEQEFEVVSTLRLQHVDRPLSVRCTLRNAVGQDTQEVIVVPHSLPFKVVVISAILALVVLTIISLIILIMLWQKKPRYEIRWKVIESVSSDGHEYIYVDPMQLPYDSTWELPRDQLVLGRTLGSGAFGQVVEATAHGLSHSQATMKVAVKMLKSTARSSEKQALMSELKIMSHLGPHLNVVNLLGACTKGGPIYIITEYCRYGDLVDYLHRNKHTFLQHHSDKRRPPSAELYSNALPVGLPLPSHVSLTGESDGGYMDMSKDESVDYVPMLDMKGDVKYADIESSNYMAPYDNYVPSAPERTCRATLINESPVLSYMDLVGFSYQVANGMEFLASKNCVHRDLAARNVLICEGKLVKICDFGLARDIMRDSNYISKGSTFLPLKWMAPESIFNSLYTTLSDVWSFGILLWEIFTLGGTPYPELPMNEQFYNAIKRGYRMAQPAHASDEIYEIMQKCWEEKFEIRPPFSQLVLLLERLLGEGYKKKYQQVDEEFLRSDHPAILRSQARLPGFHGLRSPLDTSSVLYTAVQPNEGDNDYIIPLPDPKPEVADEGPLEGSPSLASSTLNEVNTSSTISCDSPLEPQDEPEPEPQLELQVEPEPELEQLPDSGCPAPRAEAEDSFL
# Sequence of Platelet-derived growth factor receptor alpha (Homo sapiens) (P16234 whole entry): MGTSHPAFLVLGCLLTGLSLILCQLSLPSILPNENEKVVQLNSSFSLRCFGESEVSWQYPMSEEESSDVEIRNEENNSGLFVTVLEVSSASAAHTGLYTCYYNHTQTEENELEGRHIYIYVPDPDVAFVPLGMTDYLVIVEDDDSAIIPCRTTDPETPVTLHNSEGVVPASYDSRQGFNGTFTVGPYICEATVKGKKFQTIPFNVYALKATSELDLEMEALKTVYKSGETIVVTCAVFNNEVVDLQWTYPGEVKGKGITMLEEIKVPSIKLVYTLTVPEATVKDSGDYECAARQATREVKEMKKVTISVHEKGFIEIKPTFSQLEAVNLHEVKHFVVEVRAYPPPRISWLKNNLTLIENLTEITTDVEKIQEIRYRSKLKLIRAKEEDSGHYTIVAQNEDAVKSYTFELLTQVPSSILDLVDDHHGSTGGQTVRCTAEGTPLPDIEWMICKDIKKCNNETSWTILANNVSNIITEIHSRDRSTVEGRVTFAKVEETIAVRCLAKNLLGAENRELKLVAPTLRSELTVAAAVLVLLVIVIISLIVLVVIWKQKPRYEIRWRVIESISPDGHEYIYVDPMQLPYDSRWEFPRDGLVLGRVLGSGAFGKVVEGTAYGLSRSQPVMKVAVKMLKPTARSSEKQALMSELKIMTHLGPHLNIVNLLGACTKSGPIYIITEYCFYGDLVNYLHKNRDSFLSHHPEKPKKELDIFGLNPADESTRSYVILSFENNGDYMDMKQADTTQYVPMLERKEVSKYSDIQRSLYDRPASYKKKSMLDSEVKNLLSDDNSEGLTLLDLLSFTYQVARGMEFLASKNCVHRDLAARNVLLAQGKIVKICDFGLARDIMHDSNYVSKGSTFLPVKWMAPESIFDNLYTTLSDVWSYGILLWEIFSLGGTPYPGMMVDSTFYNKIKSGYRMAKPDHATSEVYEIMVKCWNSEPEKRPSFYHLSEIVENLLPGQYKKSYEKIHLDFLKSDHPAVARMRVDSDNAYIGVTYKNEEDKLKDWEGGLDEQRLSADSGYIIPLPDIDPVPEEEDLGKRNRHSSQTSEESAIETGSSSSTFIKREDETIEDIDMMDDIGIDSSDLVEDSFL
# Sequence of Epithelial discoidin domain-containing receptor 1 (Q08345 whole entry, the tested form may be a part): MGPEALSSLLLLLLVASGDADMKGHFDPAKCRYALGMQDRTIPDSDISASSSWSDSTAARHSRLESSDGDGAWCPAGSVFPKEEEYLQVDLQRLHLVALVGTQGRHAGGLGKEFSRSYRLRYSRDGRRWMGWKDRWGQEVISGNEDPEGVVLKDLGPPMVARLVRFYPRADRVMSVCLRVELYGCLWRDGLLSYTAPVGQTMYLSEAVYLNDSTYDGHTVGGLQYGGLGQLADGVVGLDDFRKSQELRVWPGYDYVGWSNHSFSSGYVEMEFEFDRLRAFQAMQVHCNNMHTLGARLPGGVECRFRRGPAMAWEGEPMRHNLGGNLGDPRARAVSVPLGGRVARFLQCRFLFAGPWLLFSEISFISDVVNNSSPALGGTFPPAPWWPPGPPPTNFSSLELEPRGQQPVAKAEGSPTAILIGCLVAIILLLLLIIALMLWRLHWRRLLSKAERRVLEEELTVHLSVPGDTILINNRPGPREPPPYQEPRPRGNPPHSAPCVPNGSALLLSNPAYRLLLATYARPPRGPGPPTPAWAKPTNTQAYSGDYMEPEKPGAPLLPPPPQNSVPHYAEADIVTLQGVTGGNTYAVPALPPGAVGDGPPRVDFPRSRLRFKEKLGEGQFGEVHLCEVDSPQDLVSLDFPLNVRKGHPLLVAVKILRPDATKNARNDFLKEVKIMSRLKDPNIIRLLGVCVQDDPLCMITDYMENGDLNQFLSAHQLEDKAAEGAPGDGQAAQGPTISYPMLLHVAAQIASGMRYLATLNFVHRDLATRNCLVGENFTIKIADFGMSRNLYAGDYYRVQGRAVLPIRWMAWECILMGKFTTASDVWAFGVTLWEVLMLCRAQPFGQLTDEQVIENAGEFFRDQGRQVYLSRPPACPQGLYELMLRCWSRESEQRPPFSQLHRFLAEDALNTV
# Sequence of Mast/stem cell growth factor receptor Kit (Homo sapiens), P10721 [D816V] (P10721 whole entry D816V, the tested form may be a part): as the sequence (P10721 whole entry) above, with D816V counted along it
# Sequence of Mast/stem cell growth factor receptor Kit (Homo sapiens), P10721 [V559D,T670I] (P10721 whole entry V559D/T670I, the tested form may be a part): as the sequence (P10721 whole entry) above, with V559D, T670I counted along it
structure (smiles),measurement,setting,value
Cc1ccc(NC(=O)c2cccc(C(F)(F)F)c2)cc1OC1CCN(C(=O)c2ccncc2)CC1,GI50,[1],5.31 µM
same,half-life,[2],27.1 min
same,GI50,[3],> 10 µM
same,Vz,Rattus norvegicus,76.407 L/kg
same,inhibition,[4],Active
same,Tmax,[5],1.02 min
same,inhibition,[6],Active
same,inhibition,[7],Active
same,AUC(0-inf),[8],202 ng·h/mL
same,Activity,[9],0.2%
same,Activity,[10],0.15%
same,Activity,[11],Active
same,inhibition,[12],Active
same,GI50,[13],6.71 µM
same,Activity,[14],inactive
same,Activity,GIST48B,inactive
same,inhibition,[15],Active
same,inhibition in vivo at 100 mg/kg/day,[16],49%
same,inhibition,[17],inactive
same,Activity,GISTT1,Active
same,inhibition,[18],Active
same,GI50,[19],0.043 µM
same,clearance,[20],83.1 mL/min/kg
same,inhibition,[21],Active
same,half-life,[22],247 min
same,GI50,[23],> 10 µM
